Results reported in ChEMBL document CHEMBL1148581, “Antimalarial and antiplasmodial activities of norneolignans. Syntheses and SAR” (J Med Chem, 2006).
In brackets after ≈: the same amount, converted by molar mass. Activity calls are given as the source filed them. No cut-off for these calls is given here.

Assays:
Plasmodium falciparum = test: Antiplasmodial activity against Plasmodium falciparum 3D7; type: functional, organism-based
How it was run: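 Desjardins [³H]phenylalanine incorporation method (Ziegler modification). Parasitized erythrocytes (blood type 0, 5% hematocrit, 2-3% parasitemia) mixed with compounds in RPMI 1640/HEPES with 0.45% Albumax II, L-glutamine, hypoxanthine, gentamicin; final DMSO ≤0.5%. 24 h at 37 °C under 93% N₂/5% CO₂/2% O₂, then label added for further 24 h; filter-harvested, scintillation counted. Three experiments, each in triplicate; IC50.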

Mus musculus [1] = test: Antimalarial activity in NMRI mice (Mus musculus) infected with Plasmodium berghei K173 at 25 mg/kg; type: functional
How it was run: (§1)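 Mice inoculated day 0 with 1×10⁶ P. berghei K173-infected red cells in 0.2 mL 0.9% saline; five mice per group. At day 4 (parasitemia 2-9%), ip dosing in 0.9% saline with 10% Tween 80, pH 4.5, on days 4 and 5; control group untreated or vehicle-injected. Day-5 tail-vein blood smear, Giemsa-stained, infected cells counted microscopically; % inhibition versus control.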

Oryctolagus cuniculus = species: Oryctolagus cuniculus; test: Inhibitory activity against SERCA in rabbit muscle at 3.5 ug/mL; type: tissue-based; details: Muscle tissue
Mus musculus [2] = test: Antimalarial activity in NMRI mice (Mus musculus) infected with Plasmodium berghei K173 at 50 mg/kg; type: functional; how it was run: as §1
Mus musculus [3] = test: Antimalarial activity in NMRI mice (Mus musculus) infected with Plasmodium berghei K173 at 100 mg/kg; type: functional; how it was run: as §1

SMILES | IC50 (Plasmodium falciparum) [µg/mL] | further results
C=CCOc1ccc(CCC(CC)c2ccc(OC)cc2OC)cc1 (configuration not stated) | 3 (≈ 8.81 µM) | –
COc1ccc(C2CC(c3ccc(Cl)cc3Cl)OC2C)c(OC)c1 (configuration not stated) | 6.9 (≈ 18.8 µM) | –
CCC(/C=C/c1ccc(F)cc1F)c1ccc(OC)cc1OC (configuration not stated) | 3.9 (≈ 12.3 µM) | –
C=CC(/C=C/c1ccc(OC)c(OC)c1OC)c1cccc(F)c1 (configuration not stated) | 6 (≈ 18.3 µM) | –
CCC(/C=C/c1ccccc1F)c1cc(OC)cc(OC)c1 (configuration not stated) | 6 (≈ 20 µM) | –
C=CC(/C=C/c1ccc(O)cc1)c1ccc(O)cc1 (racemic) | 13 (≈ 51.5 µM) | –
CCC(/C=C/c1ccc(OC)cc1OC)c1ccc(Cl)cc1Cl (configuration not stated) | 6 (≈ 17.1 µM) | –
C=C[C@H](/C=C/c1ccc(O)cc1)c1ccc(O)cc1 | 14 (≈ 55.5 µM) | –
C=C[C@@H](/C=C/c1ccc(O)cc1)c1ccc(O)cc1 | 20 (≈ 79.3 µM) | –
C=CC(/C=C/c1ccc(F)cc1)c1ccc(F)cc1 (configuration not stated) | 10 (≈ 39 µM) | –
C=CC(/C=C/c1ccccc1F)c1cc(OC)cc(OC)c1 (configuration not stated) | 6 (≈ 20.1 µM) | –
CCC(/C=C/c1ccc(OC)c(OC)c1OC)c1cccc(F)c1 (configuration not stated) | 3.9 (≈ 11.8 µM) | –
C=CCOc1ccc(CCC(C=C)c2ccc(OC)cc2OC)cc1 (configuration not stated) | 5.2 (≈ 15.4 µM) | –
C=CCOc1ccc(CCCc2ccc(OC)cc2OC)cc1 | 9.5 (≈ 30.4 µM) | –
C=CC(/C=C/c1ccc(F)cc1F)c1ccc(OC)cc1OC (configuration not stated) | 7 (≈ 22.1 µM) | –
COc1ccc(C2CC(c3ccccc3Br)OC2C)c(OC)c1 (configuration not stated) | 3 (≈ 7.95 µM) | –

SMILES | IC50 (Plasmodium falciparum) [µg/mL] | further results
C=CC(/C=C/c1ccccc1CN(C)C)c1ccc(Cl)cc1Cl (configuration not stated) | 3 (≈ 8.66 µM) | –
CCC(/C=C/c1ccccc1CN(C)C)c1ccc(Cl)cc1Cl (configuration not stated) | 4.1 (≈ 11.8 µM) | –
C=CCOc1ccc(/C=C/C(CC)c2ccc(OC)cc2OC)cc1 (configuration not stated) | 4 (≈ 11.8 µM) | –
CCC(/C=C/c1ccc(Cl)cc1Cl)c1ccc(OC)cc1OC (configuration not stated) | 4.2 (≈ 12 µM) | –
C=CC(/C=C/c1ccccc1C(F)(F)F)c1ccc(Cl)cc1Cl (configuration not stated) | 8.2 (≈ 23 µM) | –
CCC(/C=C/c1ccccc1C(F)(F)F)c1ccc(Cl)cc1Cl (configuration not stated) | 6 (≈ 16.7 µM) | –
C=CC(/C=C/c1ccc(Cl)cc1Cl)c1ccc(OC)cc1OC (configuration not stated) | 1.5 (≈ 4.29 µM) | inhibition in vivo at 25 mg/kg (Mus musculus [1]): 57%; inhibition (Oryctolagus cuniculus): inactive
CCC(/C=C/c1ccc(F)cc1)c1ccc(F)cc1 (configuration not stated) | 13 (≈ 50.3 µM) | –
C=CCOc1ccc(/C=C/C(CCCC)c2ccc(OC)cc2OC)cc1 (configuration not stated) | 2.7 (≈ 7.37 µM) | –
C=CC(/C=C/c1ccccc1Br)c1ccc(OC)cc1OC (configuration not stated) | 8.8 (≈ 24.5 µM) | –
C=CCOc1ccc(C(O)CC(C=C)c2ccc(OC)cc2OC)cc1 (configuration not stated) | 16 (≈ 45.1 µM) | –
CCC(/C=C/c1ccccc1Br)c1ccc(OC)cc1OC (configuration not stated) | 5.4 (≈ 14.9 µM) | –
C=CCOc1ccc(/C=C/C(C=C)c2ccc(OC)cc2OC)cc1 (configuration not stated) | 7 (≈ 20.8 µM) | –
C=CCOc1ccc(CCC(CCCC)c2ccc(OC)cc2OC)cc1 (configuration not stated) | 2.2 (≈ 5.97 µM) | inhibition in vivo at 25 mg/kg (Mus musculus [1]): 25%; inhibition in vivo at 50 mg/kg (Mus musculus [2]): 49%; inhibition in vivo at 100 mg/kg (Mus musculus [3]): 59%; inhibition (Oryctolagus cuniculus): inactive
C=CC(/C=C/c1ccc(OC)cc1OC)c1ccc(Cl)cc1Cl (configuration not stated) | 7 (≈ 20 µM) | –
